The labels stand for the following.
B1: tRNA (parent)
chain: CUCUCGGUAGCCAAGUUGGUUUAAGGCGCAAGACUUUAAUUUAUCACUACGAAAUCUUGAGAUCGGGCGUUCGACUCGCCCCCGGGAGAUUUUUUCCUCGAGCAA

This sample holds only a part of the variants without activity.

Results on 167 variants are retold here after the RNAGym collection of RNA variant scans (doi:10.1101/gad.245936.114).

The variants in this data set derive from B1. As to the kind of experiment: nonsense suppression (GFP-seq) (ratio to wild type); higher = more function; SUP4oc tRNA, yeast GFP reporter sort-seq. In a few lines:
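Nonsense suppression (GFPSEQ) is the median GFP/RFP ratio of each sorting bin, weighted by the variant's estimated share of cells in that bin and expressed relative to the unmutated parent tRNA. Yeast strains carried genome-integrated variants of an ochre-suppressor tRNA from a library with ~3% random mutations, plus a galactose-driven GFP ochre reporter and RFP, and were grown in raffinose/galactose medium containing 80 mg/L adenine. Cells were sorted into GFP/RFP bins, each bin was Illumina-sequenced (phred ≥30), and variants were kept only with ≥100 reads and ≥30 cells.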
Consider C3A U35C, for which the nonsense suppression is no more than 0.026.

Turning to C3A U35A, the nonsense suppression was no more than 0.026.

As to C3A U35G, the nonsense suppression is no more than 0.026.

Consider C3G A30G C34G U55G G69C C79A, for which the nonsense suppression is no more than 0.026.

In the case of C3A G25C U63A, the nonsense suppression is no more than 0.026.

For U2C G26U U76A, the nonsense suppression was no more than 0.026.

In the case of C3G C11A C81G, the nonsense suppression was no more than 0.026.

Take U2G C3U C27G G66A U70C: the nonsense suppression was no more than 0.026.

Take C3G U8G U21C C34U: the nonsense suppression is no more than 0.026.

As for C3A U4C, the nonsense suppression turned out to be 0.191.

For C3G G78A, the nonsense suppression is no more than 0.026.

For the variant C3G C77A C83A, the nonsense suppression is no more than 0.026.

As for C3A A89G, the nonsense suppression is no more than 0.026.

As for U2C G61U, the nonsense suppression worked out at 0.122.

On to U2C G61C, for which the nonsense suppression came to 0.0279.

With C3A U57A C80U A89U, the nonsense suppression was no more than 0.026.

In the case of C3A G86C, the nonsense suppression is no more than 0.026.

As to U2G C11A A74C G84C, the nonsense suppression was no more than 0.026.

With C3U C12U C82G, the nonsense suppression is no more than 0.026.

As for C3U A31U, the nonsense suppression is no more than 0.026.

C3U A31G: the nonsense suppression came out at 0.0805.

Regarding C3A G78A, the nonsense suppression was 0.0776.

In the case of U2G G10C G15U C29U A31U, the nonsense suppression was no more than 0.026.

With C3U A60U, the nonsense suppression amounted to 0.55.

For U2C U4C, the nonsense suppression is 1.01.

Take U2C U4G: the nonsense suppression worked out at 0.0326.

C3U C27G: the nonsense suppression was determined as 0.0543.

U2G A74C: the nonsense suppression was no more than 0.026.

Turning to C3A C29A A54U, the nonsense suppression was no more than 0.026.

With C3G U4G, the nonsense suppression was 0.0277.

With C3G U4C, the nonsense suppression came out at 0.399.

For U2G A33C A60U G73C, the nonsense suppression is no more than 0.026.

Take U2G A13U: the nonsense suppression worked out at 0.0638.

On to C3U A14G C80G, for which the nonsense suppression was no more than 0.026.

U2C U20C A24U: the nonsense suppression is no more than 0.026.

Consider C3U A23U A30C, for which the nonsense suppression was no more than 0.026.

With U2C G32A A54G, the nonsense suppression was no more than 0.026.

With U2G C77U, the nonsense suppression is no more than 0.026.

In the case of U2G C77G, the nonsense suppression was no more than 0.026.

With C3A U20C U55C, the nonsense suppression is no more than 0.026.

Regarding C3G A23G C27U C81A C83A G86A, the nonsense suppression is no more than 0.026.

Consider U2G U58G C83G, for which the nonsense suppression is no more than 0.026.

For C3U G10C A23U C83G G85A A89U, the nonsense suppression is no more than 0.026.

In the case of U2C U21C, the nonsense suppression was 0.203.

In the case of U2G C83G, the nonsense suppression was no more than 0.026.

On to C3G G85U, for which the nonsense suppression is 0.0369.

Consider C3A G18C G86A, for which the nonsense suppression was no more than 0.026.

With C3U A9U A30G A54U G67A, the nonsense suppression was no more than 0.026.

C3U G6U U22G C81G: the nonsense suppression is no more than 0.026.

C3G A30G U58A: the nonsense suppression was no more than 0.026.

C3U A89C: the nonsense suppression worked out at 0.0874.

In the case of U2C U4C A13G, the nonsense suppression is 0.205.

C3U C75U: the nonsense suppression is 0.539.

As to C3U A13U C34G, the nonsense suppression was no more than 0.026.

As to U2C U21C U57G, the nonsense suppression is no more than 0.026.

Regarding C3U C72G, the nonsense suppression was no more than 0.026.

As to C3G U8G, the nonsense suppression is no more than 0.026.

Turning to U2C U17A, the nonsense suppression was 0.0435.

Take U2C G86A: the nonsense suppression was no more than 0.026.

Consider U2G C27U A30G C79U C83A, for which the nonsense suppression is no more than 0.026.

In the case of C3G G28A U55C G86U G88U, the nonsense suppression was no more than 0.026.

For C3G G65C C79U, the nonsense suppression was no more than 0.026.

Regarding C3U, the nonsense suppression is 0.739.

With C3G A14U G18U, the nonsense suppression is no more than 0.026.

Take C3A C29G A60C C81G: the nonsense suppression was no more than 0.026.

With C3A U58G U76A, the nonsense suppression was no more than 0.026.

U2C G6U C29U: the nonsense suppression was no more than 0.026.

As to C3A G28U G65C, the nonsense suppression was no more than 0.026.

For C3G G7C U55A, the nonsense suppression was no more than 0.026.

With U2C C79G, the nonsense suppression is no more than 0.026.

On to C3G C56G, for which the nonsense suppression was no more than 0.026.

For the variant C3G U20C, the nonsense suppression was 0.0788.

U2G A23G G66A: the nonsense suppression was no more than 0.026.

For C3A U22C G26U C80A, the nonsense suppression was no more than 0.026.

U2C G28U: the nonsense suppression was no more than 0.026.

C3U G6U: the nonsense suppression is 0.0343.

For C3G A54C, the nonsense suppression is 0.0677.

Turning to U2G U8A C12A A30G G59U G88C, the nonsense suppression was no more than 0.026.

As to C3G U20G G69A U70C, the nonsense suppression was no more than 0.026.

With C3G U16G G66A, the nonsense suppression was no more than 0.026.

As to C3A A13U, the nonsense suppression was 0.0379.

For C3A A13C, the nonsense suppression turned out to be 0.0261.

As to C3A A23C G26A U58A G78C, the nonsense suppression is no more than 0.026.

As for C3U C77G, the nonsense suppression worked out at 0.0323.

For the variant U2G G6C A89C, the nonsense suppression is no more than 0.026.

U2G G6C G18A G67C G86A A87G: the nonsense suppression was no more than 0.026.

Regarding U2G G6C G18A G67C G86A A87U, the nonsense suppression was no more than 0.026.

For the variant C3A U70G, the nonsense suppression was no more than 0.026.

With C3A G15U G25A, the nonsense suppression is no more than 0.026.

For C3G G61C, the nonsense suppression was 0.0292.

As for U2C G18C G25U A54C U57C G61U U70G, the nonsense suppression was no more than 0.026.

Consider C3U G10A, for which the nonsense suppression was 0.0262.

Regarding C3U C29G C83G G88C, the nonsense suppression was found to be 0.993.

For the variant C3A G67U, the nonsense suppression is no more than 0.026.

In the case of U2G A9U, the nonsense suppression was 0.0677.

On to C3G A33U C34U A62G G67C, for which the nonsense suppression is no more than 0.026.

Turning to C3U A13C, the nonsense suppression worked out at 0.184.

With C3U A13U, the nonsense suppression is 0.194.

In the case of C3A G65A C68U G86U, the nonsense suppression was no more than 0.026.

As to U2G G28U U35C, the nonsense suppression is no more than 0.026.

Regarding C3U C34U, the nonsense suppression was no more than 0.026.

As to U2G G78U, the nonsense suppression was found to be 0.0774.

With C3U C81U, the nonsense suppression is 0.0941.

On to C3A A23G G25U C72A, for which the nonsense suppression is no more than 0.026.

Take C3G A24C A31C: the nonsense suppression is no more than 0.026.

For C3A G28A G73A A74G, the nonsense suppression was no more than 0.026.

Take C3G C29G A54U: the nonsense suppression is no more than 0.026.

As to C3U A24C, the nonsense suppression worked out at 0.0575.

For U2C C80A, the nonsense suppression was no more than 0.026.

Regarding C3U C5U, the nonsense suppression came to 0.158.

As for C3G G59A G78U A87U, the nonsense suppression was no more than 0.026.

With C3A C29U A87G, the nonsense suppression is no more than 0.026.

Regarding C3U A13G C34G, the nonsense suppression amounted to 0.439.

C3G A9G G59U: the nonsense suppression is no more than 0.026.

Consider U2C G88A, for which the nonsense suppression is no more than 0.026.

Turning to C3G A74G, the nonsense suppression was no more than 0.026.

As to C3G G15C U58G G88C, the nonsense suppression was 0.344.

As to C3U G7A U17G, the nonsense suppression was no more than 0.026.

On to U2G A23U, for which the nonsense suppression is no more than 0.026.

Take C3U C68U: the nonsense suppression amounted to 0.201.

With C3A C72A, the nonsense suppression is no more than 0.026.

On to U2G G85A, for which the nonsense suppression was no more than 0.026.

On to U2G G85U, for which the nonsense suppression was found to be 0.0411.

Consider U2G A14C G84C, for which the nonsense suppression is no more than 0.026.

C3G G7A C56G C79G: the nonsense suppression is 0.783.

For the variant U2G U20A U63C U76C, the nonsense suppression is no more than 0.026.

On to U2G G10A C11G U20G A33G, for which the nonsense suppression was no more than 0.026.

Consider U2C U55C U58G, for which the nonsense suppression was no more than 0.026.

Take U2C U20C: the nonsense suppression amounted to 0.0975.

For the variant C3G A13U, the nonsense suppression is 0.0541.

For the variant C3U C80U, the nonsense suppression is 0.0737.

C3U A33U: the nonsense suppression is 0.027.

On to U2C U55A, for which the nonsense suppression was no more than 0.026.

With U2C G78A, the nonsense suppression was found to be 0.0386.

Turning to C3U A54C, the nonsense suppression stood at 0.079.

With C3U C12U, the nonsense suppression turned out to be 0.039.

For the variant C3U C12G, the nonsense suppression was no more than 0.026.

Take C3U G6C A9U A13G A23G A60G G69C: the nonsense suppression is no more than 0.026.

On to C3A C12G G18U U20G G61U U70G C75G, for which the nonsense suppression is no more than 0.026.

For C3U A9G, the nonsense suppression was found to be 0.195.

For C3G U55C, the nonsense suppression was 0.152.

Consider C3G C77A, for which the nonsense suppression is no more than 0.026.

As to C3A U20G G28U U57C G61C A74U G78C C79A, the nonsense suppression was no more than 0.026.

Consider C3A U4A A62G, for which the nonsense suppression is no more than 0.026.

Consider C3A U20A G28A, for which the nonsense suppression is no more than 0.026.

For the variant U2C U57A, the nonsense suppression was 0.0292.

Take C3G G84U: the nonsense suppression is no more than 0.026.

On to C3A G66C, for which the nonsense suppression is no more than 0.026.

As for C3A A9G C64G, the nonsense suppression is no more than 0.026.

Take U2G C12A: the nonsense suppression was no more than 0.026.

As to U2C U63G G73A, the nonsense suppression was no more than 0.026.

Take C3A C5G U57C U70A C80A: the nonsense suppression was no more than 0.026.

As for U2C G19C U35A, the nonsense suppression is no more than 0.026.

As for C3U A30G C34U, the nonsense suppression was no more than 0.026.

Regarding U2G A87U, the nonsense suppression was determined as 0.655.

Regarding U2G U55C, the nonsense suppression is 0.053.

Consider U2G U55G, for which the nonsense suppression is no more than 0.026.

For the variant U2G G32C, the nonsense suppression was no more than 0.026.

For C3G A31C C68G C77U, the nonsense suppression was no more than 0.026.

Consider C3A C34A U58A, for which the nonsense suppression was no more than 0.026.

Regarding C3A A33U, the nonsense suppression is no more than 0.026.

For C3G C27U U57C G59A G61A, the nonsense suppression was no more than 0.026.

In the case of U2G C11U U55G A60U C82G G86C G88U, the nonsense suppression is no more than 0.026.

Consider U2C U16G, for which the nonsense suppression stood at 0.168.

On to U2G U16G U22G A23U, for which the nonsense suppression was no more than 0.026.

On to U2G G19U A31U C83A G84A, for which the nonsense suppression was no more than 0.026.

For the variant C3A G6A U71G, the nonsense suppression is no more than 0.026.
